Experiment [1] is described as follows: Agonist activity at PPARgamma in human MKN45 cells assessed as induction of cell aggregation incubated for 5 days by Hoechst 33342 staining based IN cell analyzer method.
Experiment [2] addresses T1, Peroxisome proliferator-activated receptor gamma (Homo sapiens, UniProt P37231).
T1 sequence (P37231 whole entry): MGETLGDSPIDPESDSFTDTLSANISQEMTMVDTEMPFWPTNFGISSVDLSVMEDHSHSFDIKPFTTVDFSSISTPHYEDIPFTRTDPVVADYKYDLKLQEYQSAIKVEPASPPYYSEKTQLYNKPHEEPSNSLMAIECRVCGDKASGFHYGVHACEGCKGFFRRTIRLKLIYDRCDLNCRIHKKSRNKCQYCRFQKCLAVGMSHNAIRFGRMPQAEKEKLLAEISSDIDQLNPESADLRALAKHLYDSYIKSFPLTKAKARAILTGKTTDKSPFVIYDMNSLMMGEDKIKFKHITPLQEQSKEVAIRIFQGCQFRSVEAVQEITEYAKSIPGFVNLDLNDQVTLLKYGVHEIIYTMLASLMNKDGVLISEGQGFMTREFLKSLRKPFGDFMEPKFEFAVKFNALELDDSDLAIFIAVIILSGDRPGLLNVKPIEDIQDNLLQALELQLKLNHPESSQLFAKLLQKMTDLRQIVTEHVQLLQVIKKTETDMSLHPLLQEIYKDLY
The experiment is described as follows: Agonist activity at PPARgamma in human MKN45 cells assessed as induction of cell aggregation incubated for 5 days by Hoechst 33342 staining based IN cell analyzer method. The method, boiled down: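 MKN45 cells in RPMI1640 with 10% FBS at 37 °C, 5% CO2, seeded 2500 cells/well and exposed to compound 1-1000 nM (n = 3 per concentration) for 5 days. Nuclei stained with Hoechst 33342, imaged on IN Cell Analyzer, nuclear area computed. Maximum activity expressed as % of reference compound maximum; EC50 = concentration giving 50% of own maximum.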

Broadly, the EC50 is the concentration needed to bring the measured effect to its halfway point. Take `C/C(=C1/c2ccc(Cc3c(C4CC4)nc4ccccn34)cc2COc2cc(F)ccc21)c1noc(=O)[nH]1`: the EC50 in experiment [1] came out at 5.3 nM.

In the case of `C/C(=C1/c2ccc(Cc3c(C4CC4)nc4ccc(Cl)cn34)cc2COc2cc(F)ccc21)c1noc(=O)[nH]1`, in experiment [1], the EC50 stood at 2 nM.

Turning to `COCc1nc2cc(Cl)ccn2c1Cc1ccc2c(c1)COc1cc(F)ccc1/C2=C(\C)c1noc(=O)[nH]1`, the EC50 in experiment [2] stood at 1 nM.

Regarding `CCCc1nc2ccccc2n1Cc1ccc2c(c1)COc1ccc(F)cc1/C2=C(\C)c1noc(=O)[nH]1`, in experiment [1], the EC50 is 7 nM.

As for `CCCc1nc2ccccc2n1Cc1ccc2c(c1)COc1cc(F)ccc1/C2=C(\C)c1noc(=O)[nH]1`, the EC50 in experiment [1] amounted to 1 nM.

On to `C/C(=C1/c2ccc(Cc3c(C4CC4)nc4cc(Cl)ccn34)cc2COc2cc(F)ccc21)c1noc(=O)[nH]1`, for which the EC50 in experiment [1] was found to be 1.4 nM.

Turning to `C/C(=C1/c2ccc(Cc3c(C4CC4)nc4cc(F)ccn34)cc2COc2cc(F)ccc21)c1noc(=O)[nH]1`, the EC50 in experiment [1] turned out to be 1.7 nM.

With `C/C(=C1/c2ccc(Cc3c(C4CC4)nc4c(Cl)cccn34)cc2COc2cc(F)ccc21)c1noc(=O)[nH]1`, the EC50 in experiment [1] was 2.5 nM.

For the compound `C/C(=C1/c2ccc(Cn3c(C4CC4)nc4cscc43)cc2COc2cc(F)ccc21)c1noc(=O)[nH]1`, the EC50 in experiment [1] came to 3 nM.

For the compound `CCCc1nc2ccccc2n1Cc1ccc2c(c1)COc1c(F)cccc1/C2=C(\C)c1noc(=O)[nH]1`, the EC50 in experiment [1] was 3.8 nM.

`C/C(=C1/c2ccc(Cn3c(C4CC4)nc4c(Cl)ccnc43)cc2COc2cc(F)ccc21)c1noc(=O)[nH]1`: the concentration for a half-maximal effect (EC50) in experiment [1] stood at 32 nM.

For `C/C(=C1/c2ccc(Cn3c(C4CC4)nc4c(Cl)nccc43)cc2COc2cc(F)ccc21)c1noc(=O)[nH]1`, in experiment [1], the EC50 worked out at 22 nM.

On to `CCCc1nc2c(C)cccc2n1Cc1ccc2c(c1)COc1ccccc1/C2=C(\C)c1noc(=O)[nH]1`, for which, in experiment [1], the EC50 came to 3.3 nM.

With `C/C(=C1/c2ccc(Cc3c(C4CC4)nc4c5c(ccn34)OCC5)cc2COc2cc(F)ccc21)c1noc(=O)[nH]1`, the EC50 in experiment [1] is 19 nM.

The values are drawn from BindingDB's records for doi:10.1016/j.bmc.2019.115122 (Hokkaido University, 2019).
